# High-throughput results as filed in PubChem.
# Ecoli rRNA inh: inhibits bacterial ribosomal RNA function over humanized ribosomes; AID 720706; actives 1.6% (n = 350,000); E. coli WT GFP vs humanized-ribosome RFP mutants, fluorescence, 24 h; hits give low values; DMSO median 0, no signal -100; GFP signal change (wild-type ribosome), % (no concentration beside the values);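 active = significant combined selectivity score with lowered wild-type GFP, culture density cut under 30%, mutant RFP and density less affected; inactive = any of these conditions unmet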
# CASP6 VEID inh: caspase-6 (human) enzyme inhibition. purified caspase-6, Z-VEID-R110 cleavage fluorescence. inhibition, % at 12.5 µM. actives 0.53% (n = 350,000). AID 686996;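 active = mean inhibition across replicates at least about 35%, with every replicate also reaching that limit, limit read from the data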;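 note: 0% = median of neutral control wells and 100% = no fluorescence left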
# Target sequence (P55212 24-179 limits assumed): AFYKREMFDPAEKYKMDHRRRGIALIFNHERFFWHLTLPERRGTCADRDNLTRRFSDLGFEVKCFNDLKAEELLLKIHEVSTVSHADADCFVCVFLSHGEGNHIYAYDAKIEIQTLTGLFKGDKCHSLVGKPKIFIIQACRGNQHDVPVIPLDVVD
# Target sequence (P55212 194-293 limits assumed): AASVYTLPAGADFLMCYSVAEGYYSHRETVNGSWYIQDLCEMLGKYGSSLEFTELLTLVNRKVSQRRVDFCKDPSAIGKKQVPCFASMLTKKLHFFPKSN
# ARNT TACC3 PPI: disrupts binding between human ARNT and TACC3; inhibition, % at 9.99 µM; actives 0.66% (n = 390,000); AlphaScreen His-ARNT PAS-B/GST-TACC3 binding, luminescence; TACC3 fragment carries E629A point mutation;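 active = mean inhibition of replicates at least 50% and at least half of replicates each reaching 50%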;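 note: 0% = complete ARNT plus TACC3 wells and 100% = ARNT alone without TACC3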
# PGC1a acetyl inh: lowers PGC1a acetylation signal in U2OS cells | AlphaScreen anti-acetyl-lysine; with virally co-expressed GCN5 acetyltransferase | inhibition, % at 15.6 µM | actives 0.17% (n = 350,000);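 active = every replicate shows inhibition of at least 40%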;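 note: 0% = neutral control wells and 100% = positive control wells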
# S100A4 inh HTS: inhibitors of human S100A4 binding to myosin IIA peptide; S100A4/TAMRA-MyoIIA peptide fluorescence polarization; actives 0.14% (n = 360,000); inhibition, % at 10.7 µM;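 active = mean inhibition of at least 70% across replicates, with every replicate also reaching that level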
# Target sequence (P26447 whole entry, looked up): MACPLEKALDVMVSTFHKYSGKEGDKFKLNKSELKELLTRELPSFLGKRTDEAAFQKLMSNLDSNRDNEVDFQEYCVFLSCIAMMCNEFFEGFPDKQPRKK
#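 System – human S100A4 monomer protein, biochemical binding assay · Buffer or medium – Calcium-containing HEPES buffer, pH 7.2 · Timing – 5 min between mix addition and reading · Also added – TAMRA-labelled myosin IIA heavy-chain peptide probe, 5 nM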
# ERAP1 HTS inh: blocks human ERAP1 aminopeptidase activity; Q9NZ08; recombinant ERAP1, Leu-AMC fluorescence, 60 min; inhibition, % at 10.7 µM; actives 0.15% (n = 340,000); AID 652197;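 active = mean replicate inhibition of at least 30%, or all replicates individually reaching that 30% level; inactive = mean below 30% and not every replicate reaching it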;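 note: 0% = neutral control wells and 100% = L-leucinethiol positive control wells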
# The depositor's hits bear a star; nt = not tested or not shown; + = active, no number. Most compounds without a hit are left out; they make up all but 2.4% or so of the library.
SMILES,Ecoli rRNA inh,CASP6 VEID inh,ARNT TACC3 PPI,PGC1a acetyl inh,S100A4 inh HTS,ERAP1 HTS inh
CC(C)NC(=S)N=Nc1c(O)[nH]c2ccc(C(C)C)cc12,-4.6,-1.2,-0.6,47.5*,-6.9,1.8
CC(C)(C)c1ccc(C(=O)NCCCn2ccnc2)cc1,-1.3,-7.6,+,nt,1.8,-3.0
Cc1cc(C(=O)Nc2cccc3c2O[C@H](CN(C)S(=O)(=O)c2ccc(Cl)cc2)[C@@H](C)CN([C@@H](C)CO)C3=O)n(C)n1,1.0,2.6,-1.6,3.9,1.3,0.4
CCN(CC)CC(C)(C)C(=O)/C=C/c1ccc(/C=C/C(=O)C(C)(C)CN(CC)CC)cc1,-14.2*,-25.3,-5.6,nt,-1.6,2.4
COc1cccc(OCc2cc(C(=O)NCc3ccc4c(c3)OCO4)no2)c1,-32.5*,-1.3,-5.5,3.4,-0.4,1.0
COc1cccc(-c2ccc([C@H]3[C@H](CO)N4C(=O)CN(C(=O)c5ccncc5)C[C@@H]34)cc2)c1,2.5,2.0,nt,-7.1,0.0,-0.7
CCOc1ccc(N(CC(=O)Nc2cc(Cl)ccc2C)S(C)(=O)=O)cc1,-2.9,56.6*,-1.0,-16.7,13.6,2.5
COc1ccccc1CN1CCCC(C(=O)N(C)Cc2ccccc2)C1 (stereo unspecified),nt,nt,-12.0,45.0*,nt,nt
C[C@@H]1CCCCO[C@@H](CN(C)S(C)(=O)=O)[C@@H](C)CN([C@@H](C)CO)C(=O)c2cc(NS(=O)(=O)c3ccc(F)cc3)ccc2O1,-2.5,0.5,-11.8,-1.6,-25.3,1.5
Cc1ccc(NC2=C(N3CCCCC3)C(=O)c3ccccc3C2=O)cc1,nt,nt,20.0,1.1,nt,nt
Cc1cccc(-c2nsc(SCC(=O)N3CCCC3)n2)c1,nt,nt,-2.4,95.5*,nt,nt
Cc1ccc(C(=O)Nc2scc(-c3ccccc3)c2C(=O)O)o1,-34.2*,5.0,-1.7,nt,-1.0,-0.2
COc1cc(/C=C(\CC(=O)O)c2nc3ccccc3s2)ccc1OCC(=O)Nc1ccccc1F,-24.7*,4.2,nt,1.4,-6.9,-5.1
CO[C@H]1CN(C)C(=O)c2ccc(NC(=O)C3CCOCC3)cc2OC[C@@H](C)NC[C@@H]1C,1.4,1.1,-3.6,-0.8,-4.5,3.1
Cc1ccc(NC(=O)Nc2ccon2)cc1Cl,-34.2*,1.3,-11.7,nt,0.7,-1.6
O=C(O)/C(=C\c1cccc(F)c1)c1ccc(S(=O)(=O)N2CCCC2)s1,-9.6,57.2*,-7.8,0.5,-3.6,-2.4
COc1ccccc1NC(=O)CSc1ccc2nnc(-c3ccccn3)n2n1,8.8,1.4,19.2,4.5,2.1,-0.4
CN1C(=O)c2cc(NC(=O)C3CCCCC3)ccc2OC[C@@H]2O[C@@H](CC(=O)NCc3ccccc3F)CC[C@@H]21,-3.5,-0.3,-11.1,0.1,-4.2,-3.0
COc1ccc(NC(=O)N(C)C[C@H]2Oc3ccc(NS(=O)(=O)c4ccc(F)cc4)cc3CC(=O)N([C@H](C)CO)C[C@H]2C)cc1,3.1,1.9,nt,-0.2,4.5,-1.6
Cc1cc(N/N=C/c2cccc(F)c2)nc(NCc2ccccc2)n1,-4.3,-1.9,2.1,nt,1.2,9.1
CCc1ccc(/C=C2\SC(N3CCCC3)=NC2=O)cc1,-15.2*,1.0,-0.9,4.7,1.0,7.2
C[C@H]1CCCCO[C@H](CN(C)C(=O)NC2CCCCC2)[C@@H](C)CN([C@@H](C)CO)C(=O)c2cc(NC(=O)NC3CCCCC3)ccc2O1,-0.2,1.5,-1.2,5.7,2.0,-0.3
NS(=O)(=O)c1ccc(CCNC(=O)/C=C/c2ccc([N+](=O)[O-])cc2)cc1,-17.9*,1.5,-3.3,8.3,-7.2,2.9
C/C(=N\O)c1cccc(Br)c1,-25.2*,-0.5,-1.8,nt,9.2,3.1
CC(C)NC(=O)N(C)C[C@@H]1Oc2c(NC(=O)Nc3ccccc3)cccc2C(=O)N([C@@H](C)CO)C[C@H]1C,3.2,-1.1,-1.0,-5.5,-3.6,-4.6
SMILES,Ecoli rRNA inh,CASP6 VEID inh,ARNT TACC3 PPI,PGC1a acetyl inh,S100A4 inh HTS,ERAP1 HTS inh
O=C(CN1CCOCC1)N/N=C/c1ccc(-c2ccc(C(=O)O)cc2)o1,7.0,-0.5,-2.9,15.5,-0.7,93.2*
O=C(NCC1CC1)[C@@H]1[C@@H](CO)[C@@H]2Cn3c(cccc3=O)[C@H]1N2CCc1ccccc1,-2.0,-1.5,7.0,nt,3.8,1.0
C[C@@H]1CN([C@H](C)CO)C(=O)Cc2cc(N(C)C)ccc2O[C@@H]1CN(C)C(=O)NC1CCCCC1,0.9,-1.1,0.0,-3.9,3.4,-1.2
COc1cccc(C(=O)Nc2nnc(-c3ccc(Cl)cc3)o2)c1,-55.1,1.8,18.1,-1.4,-0.4,0.3
Cc1ccc(C2=NN(C3=NN=C(N)Cc4ncnn43)C(O)(C(F)(F)F)C2)cc1 (stereo unspecified),-0.2,-1.2,-0.6,nt,-0.5,14.8
Cc1onc(-c2ccccc2)c1-c1nnc(-c2ccccc2C(F)(F)F)o1,-19.9*,1.8,-10.6,nt,-4.3,5.2
C[C@H](CO)N1C[C@H](C)[C@@H](CN(C)C(=O)c2ccc(F)cc2)Oc2ncc(C#CCN(C)C)cc2C1=O,2.5,-14.3,6.8,3.7,0.4,5.2
COc1ccc(NC(=O)N(C)C[C@H]2OCCCC[C@@H](C)Oc3ccc(NS(=O)(=O)c4ccc(OC)cc4)cc3C(=O)N([C@@H](C)CO)C[C@H]2C)cc1,-3.6,nt,30.6,-20.4,nt,nt
O=C(O)c1cc([N+](=O)[O-])cc2c1C=Cc1ccccc1O2,-4.9,38.4*,-23.6,nt,-2.0,-3.7
CCCCn1c(SCC(=O)NCc2ccc3c(c2)OCO3)nnc1C(CC)N(C)C (stereo unspecified),10.2,2.7,-0.9,43.7*,3.2,-4.2
O=C(COn1nnc2ccc(S(=O)(=O)N3CCOCC3)cc21)Nc1c(F)c(F)c(F)c(F)c1F,-20.1*,0.2,2.8,nt,-1.1,1.1
CC(=O)N(C)C[C@@H]1Oc2cc(-c3ccccc3C)ccc2S(=O)(=O)N([C@H](C)CO)C[C@H]1C,-1.8,1.2,-1.0,-0.5,3.5,-0.9
CCCC(=O)Nc1ccc2c(c1)OC[C@H](C)N(C(=O)CC)C[C@H](C)[C@H](OC)CN(C)C2=O,-1.1,-0.2,-2.5,9.4,14.7,-1.7
COCC(=O)N(C)C[C@@H]1Oc2ncc(C3=CCCC3)cc2C(=O)N([C@H](C)CO)C[C@@H]1C,4.7,nt,nt,2.4,nt,nt
Nc1cc(S(=O)(=O)O)cc2ccc(S(=O)(=O)O)cc12,10.0,56.9*,9.5,0.0,16.4,0.9
COC(=O)c1ccc(COc2cc([N+](=O)[O-])cc3cccnc23)o1,14.5,37.6*,7.1,2.1,-5.5,2.4
CC(C)(C)C(=O)Nc1ccccc1C(=O)NCCCn1ccnc1,10.6,-53.4,61.3*,-21.0,10.2,-1.1
O=C(Nc1ccccc1)N1C[C@@H]2N[C@H](C1)[C@@H]2c1ccc(/C=C/c2ccccc2)cc1,-24.6*,0.0,nt,-37.6,-10.3,-0.2
c1ccc(N2CCN(Cc3nc4ccccc4[nH]3)CC2)nc1,5.3,6.5,1.5,nt,1.4,-0.6
CCC[N+](C)(C)C(C)C(OC(C)=O)c1ccccc1 (stereo unspecified),7.4,-2.3,-9.5,-4.5,-1.5,40.8*
COc1ccc(NC(=S)NCCCn2ccnc2)cc1,nt,nt,+,-1.9,nt,nt
